Article PMC9052103 (RSC Advances, 2020)
Like-named read-outs stand apart in the source and are kept apart here.

How the values were obtained:
E. faecium ATCC 700221 = test: MIC, 96-well microtiter broth dilution; format: cell-based
S. aureus ATCC BAA-1747 = test: MIC, 96-well microtiter broth dilution; format: cell-based; conditions: Staphylococcus aureus, ATCCBAA1747|MRSA, read-out: MIC S. aureus ATCC BAA-1747
S. aureus ATCC BAA-41 = test: MIC, 96-well microtiter broth dilution; format: cell-based; conditions: Staphylococcus aureus, ATCCBAA41|MRSA, read-out: MIC S. aureus ATCC BAA-41
E. coli ATCC 8739 = test: MIC, 96-well microtiter broth dilution; format: cell-based; conditions: Escherichia coli, ATCC8739, read-out: MIC E. coli ATCC 8739
[1] = system: drug-resistant K. pneumoniae, A. baumannii, P. aeruginosa and E. cloacae
[2] = system: human renal tubular epithelial cells (HK-2); test: CCK-8 cytotoxicity assay; format: cell-based; conditions: Epithelial cell, 48 h, read-out: IC50 HK-2
Procedure, shortened: (§1)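 Cells seeded at 5000 per well and allowed to adhere overnight at 37 °C, then exposed to test compound for 48 h. CCK-8 reagent added for a further 3 h, with absorbance read at 450 nm. Triplicates.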

S. aureus ATCC BAA-1720 = test: MIC, 96-well microtiter broth dilution; format: cell-based; conditions: Staphylococcus aureus, ATCCBAA1720|MRSA, read-out: MIC S. aureus ATCC BAA-1720
S. aureus FtsZ = target: T1, S. aureus FtsZ (Staphylococcus aureus, UniProt P0A031); test: Light-scattering assay of FtsZ polymerization; format: biochemical
T1 sequence (P0A031 1-390): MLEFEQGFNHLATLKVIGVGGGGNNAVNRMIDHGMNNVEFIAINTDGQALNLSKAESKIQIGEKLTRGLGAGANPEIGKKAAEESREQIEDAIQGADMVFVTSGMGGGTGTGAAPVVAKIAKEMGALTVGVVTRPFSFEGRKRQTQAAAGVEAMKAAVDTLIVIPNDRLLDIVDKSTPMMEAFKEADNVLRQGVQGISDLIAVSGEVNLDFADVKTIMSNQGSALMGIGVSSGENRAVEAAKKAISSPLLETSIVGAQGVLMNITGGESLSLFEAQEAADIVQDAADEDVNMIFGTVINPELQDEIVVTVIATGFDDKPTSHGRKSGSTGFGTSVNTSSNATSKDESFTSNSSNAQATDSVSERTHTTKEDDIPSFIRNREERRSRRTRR
Procedure, shortened: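 S. aureus FtsZ (4 μM) in 50 mM MOPS pH 6.5, preincubated 10 min at 25 °C with 1% DMSO vehicle or test compound. Baseline set after adding 50 mM KCl and 10 mM MgCl2. After 10 min, 1 mM GTP added. 90° light scattering (excitation/emission 600 nm) followed for 25 min, with blank background subtracted. Rate and extent of polymerization calculated. Triplicates.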

[3] = system: S. epidermidis ATCC 12228; test: MIC, 96-well microtiter broth dilution; format: cell-based; conditions: Staphylococcus epidermidis, ATCC12228, read-out: MIC S. epidermidis ATCC 12228
S. aureus ATCC 29213 [4] = test: MIC, 96-well microtiter broth dilution; format: cell-based; conditions: Staphylococcus aureus
E. coli ATCC 25922 = test: MIC, 96-well microtiter broth dilution; format: cell-based; conditions: Escherichia coli, ATCC25922, read-out: MIC E. coli ATCC 25922
MRSA strains = test: MIC, summary over MRSA strains; format: cell-based, S. aureus; conditions: Staphylococcus aureus, read-out: MIC against MRSA
S. aureus FtsZ (SaFtsZ) = S. aureus FtsZ (SaFtsZ) (Staphylococcus aureus, UniProt P0A031); test: GTPase activity assay; format: biochemical
Procedure, shortened: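 Phosphate-release kit assay: S. aureus FtsZ (7.3 μM) in assay buffer with 1% DMSO vehicle or varied concentrations of test compound. Reaction started with 200 μM GTP and run 30 min at room temperature. Colour reagent added for another 30 min to stop the reaction, and inorganic phosphate read at 620 nm. Triplicates.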

E. faecium ATCC 49624 = test: MIC, 96-well microtiter broth dilution; format: cell-based; conditions: Enterococcus faecium, ATCC49624, read-out: MIC E. faecium ATCC 49624
S. aureus ATCC 29213 [5] = test: In vitro drug resistance development, serial passage; format: cell-based
Procedure, shortened: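 Serial passage against S. aureus ATCC 29213: culture from the 0.5 × MIC well of the prior MIC plate diluted to 5 × 10^5 CFU mL−1 and exposed to a range of test compound concentrations. MIC read after 24 h at 37 °C. Cycle repeated 35 times. Ciprofloxacin, vancomycin and rifampin passaged in parallel.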

[6] = system: E. faecium, S. epidermidis and E. coli; test: MIC, summary over E. faecium, S. epidermidis and E. coli; format: cell-based; conditions: read-out: MIC against E. faecium, S. epidermidis and E. coli
B. subtilis 168 = test: Bacterial morphology study; format: cell-based; conditions: 0.5 μg mL^−1 for 4 h; control group 5–10 μm
[7] = system: mouse fibroblast cells (L929); test: CCK-8 cytotoxicity assay; format: cell-based; conditions: L929, 48 h, read-out: IC50 L929
Procedure, shortened: as §1

Z-ring in B. subtilis = test: Visualization of Z-ring; format: cell-based; conditions: 0.5 × MIC, 4 h
Procedure, shortened: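 B. subtilis carrying IPTG-inducible GFP-FtsZ plasmid grown in LB with 30 μg mL−1 chloramphenicol at 37 °C with shaking; overnight culture diluted to 1% in LB with 40 μM IPTG plus test compound at 0.5 × MIC, 4 h at 37 °C. Cells fixed, resuspended in PBS, placed on 0.1% (w/v) poly-L-lysine-coated slides; imaged by confocal microscopy, 40× oil immersion.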

[8] = system: human bronchial epithelium cells (16HBE); test: CCK-8 cytotoxicity assay; format: cell-based; conditions: 48 h, read-out: IC50 16HBE
Procedure, shortened: as §1

SaFtsZ = SaFtsZ (Staphylococcus aureus, UniProt P0A031); test: SaFtsZ binding affinity assay; design: species or system S. aureus
Procedure, shortened: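 Fluorescence titration at 25 °C in 50 mM Tris–HCl pH 7.4, 50 mM KCl, 2 mM magnesium acetate. Test compound at 3.51 or 3.68 μM titrated with SaFtsZ in 0.4 μM steps (0.4–6.4 μM), equilibrating 2 min per step. Excitation 493 nm, emission 500–700 nm, buffer-titration background subtracted. Kd obtained by nonlinear fit to an independent-site model.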

S. aureus ATCC 43300 = test: MIC, 96-well microtiter broth dilution; format: cell-based; conditions: Staphylococcus aureus, ATCC43300|MRSA, read-out: MIC S. aureus ATCC 43300
E. faecalis ATCC 29212 = test: MIC, 96-well microtiter broth dilution; format: cell-based; conditions: Enterococcus faecalis, ATCC29212, read-out: MIC E. faecalis ATCC 29212

`Cc1cc(/C=C2\Sc3ccccc3N2CCCN2CCC(C)CC2)c2ccccc2[n+]1C.[I-]` [Compound 4a4, (Z)-1,2-Dimethyl-4-((3-(3-(4-methylpiperidin-1-yl)propyl)benzo[d]thiazol-2(3H)-ylidene)methyl)quinolin-1-ium iodide] gave an MIC (E. faecium ATCC 700221; Enterococcus faecium, ATCC700221) of 2 µg/mL, an MIC (E. faecium ATCC 700221; read-out: MIC against VRE) of 2 to 16 µg/mL and an MIC (S. aureus ATCC BAA-1747) of 2 µg/mL. The MIC (S. aureus ATCC BAA-41) was 1 µg/mL, the MIC (E. coli ATCC 8739) was 1 µg/mL and the “Antibacterial activity against drug-resistant K. pneumoniae, A. baumannii, P. aeruginosa and E. cloacae” value [1] was “moderate antibacterial activity”. For the same compound, the IC50 [2] was 26 µg/mL, the MIC (S. aureus ATCC BAA-1720) was 2 µg/mL and the “Effect on FtsZ polymerization at a concentration gradient” value (S. aureus FtsZ; 0.125–0.5 μg mL^−1) was “enhance FtsZ polymerization in a dose-dependent manner”. The “Light scattering signal compared to control (FtsZ polymerization)” value (S. aureus FtsZ; same concentration, 0.125 μg mL^−1) was “significant increase in light scattering signal”, the MIC [3] was 0.5 µg/mL and the MIC (S. aureus ATCC 29213 [4]; ATCC29213) was 1 µg/mL. For the same compound, the MIC (S. aureus ATCC 29213 [4]; ATCC29213, read-out: MIC S. aureus ATCC 29213) was 1 µg/mL, the MIC (S. aureus ATCC 29213 [4]; ATCC29213, read-out: S. aureus ATCC 29213 (MIC)) was 1 µg/mL and the MIC (E. coli ATCC 25922) was 0.5 µg/mL. For the same compound, the MIC (MRSA strains) was 1 to 8 µg/mL, the “Effect on GTPase activity of SaFtsZ” value (S. aureus FtsZ (SaFtsZ)) was “did not show any effect” and the MIC (E. faecium ATCC 49624) was 1 µg/mL. The “Increase of MIC after 35 passages” value (S. aureus ATCC 29213 [5]) was 16 fold, the MIC [6] was 0.5 to 2 µg/mL and the “Cell length of B. subtilis 168” value (B. subtilis 168) was > 10 μm. For the same compound, the IC50 [7] was 12.6 µg/mL, the “Effect on Z-ring formation (GFP-FtsZ localization)” value (Z-ring in B. subtilis) was “promoted the mislocalization of the FtsZ protein” and the IC50 [8] was 14.3 µg/mL. It also gave a Kd (SaFtsZ) of 125 nM, an MIC (S. aureus ATCC 43300) of 2 µg/mL and an MIC (E. faecalis ATCC 29212) of 2 µg/mL.
